Assays:
[1] = tested on: Human immunodeficiency virus 1; assay: Antiviral activity against HIV1 3B; assay type: functional, organism-based; settings: Human immunodeficiency virus 1, 3B
[2] = tested on: Human immunodeficiency virus 1; assay: Antiviral activity against HIV1 3B in presence of 50% human serum; assay type: functional, organism-based; settings: Human immunodeficiency virus 1, 3B
[3] = AUC in Beagle dog at 15 mg/kg, po; assay type: ADME, organism-based, Canis lupus familiaris; set-up: dose 15 mg/kg, route oral; settings: plasma
[4] = Cmax in Beagle dog at 15 mg/kg, po; assay type: ADME, organism-based, Canis lupus familiaris; set-up: dose 15 mg/kg, route oral; settings: in vivo
[5] = Tmax in Beagle dog at 15 mg/kg, po; assay type: ADME, organism-based, Canis lupus familiaris; set-up: dose 15 mg/kg, route oral; settings: in vivo
[6] = Volume of distribution at steady state in Beagle dog at 15 mg/kg, iv; assay type: ADME, organism-based, Canis lupus familiaris; set-up: dose 15 mg/kg, route intravenous; settings: in vivo, read-out: Vdss
[7] = Plasma clearance in Beagle dog at 15 mg/kg, iv; assay type: ADME, organism-based, Canis lupus familiaris; set-up: dose 15 mg/kg, route intravenous
[8] = Oral bioavailability in Beagle dog at 15 mg/kg; assay type: ADME, organism-based, Canis lupus familiaris; settings: in vivo
[9] = Plasma concentration in Beagle dog at 15 mg/kg, po after 12 hrs; assay type: ADME, organism-based, Canis lupus familiaris; set-up: dose 15 mg/kg, route oral
[10] = Metabolic stability in human liver microsomes assessed as compound remaining at 5 uM in presence of NADPH by RP-HPLC; assay type: ADME, Microsome; settings: read-out: Stability
How it was run: (§1)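 Test drug at 5 µM incubated with liver microsomes (0.5 mg/ml) plus cofactor (1 mM NADPH or 5 mM UDPGA) at 37 °C for 30 min. Residual drug measured by RP-HPLC. Values are the mean percent remaining of duplicates.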

[11] = Metabolic stability in human liver microsomes assessed as compound remaining at 5 uM in presence of UDPGA by RP-HPLC; assay type: ADME, Microsome; settings: read-out: Stability; how it was run: as §1
Protease = Protease (Human immunodeficiency virus 1, UniProt Q9YQ12); assay: Inhibition of HIV1 protease
Liver [12] = assay: Metabolic stability in dog liver microsomes assessed as compound remaining in presence of NADPH by RP-HPLC; assay type: ADME, Canis lupus familiaris, Microsome; how it was run: as §1
Liver [13] = assay: Metabolic stability in dog liver microsomes assessed as compound remaining in presence of UDPGA by RP-HPLC; assay type: ADME, Canis lupus familiaris, Microsome; how it was run: as §1
[14] = tested on: Human immunodeficiency virus 1; assay: Ratio of EC50 for HIV1 mutant strain 5 to EC50 for wild type HIV1; assay type: functional
[15] = tested on: Human immunodeficiency virus 1; assay: Ratio of EC50 for HIV1 mutant strain 6 to EC50 for wild type HIV1; assay type: functional
[16] = tested on: Human immunodeficiency virus 1; assay: Ratio of EC50 for HIV1 mutant strain 7 to EC50 for wild type HIV1; assay type: functional
How it was run: (§2)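 PhenoSense phenotypic assay. Strain 7 protease mutations include T4A, L10I, K20R, L23I, L33F, E35D, M36I, K43T, M46L. EC50 in µM. Fold change is versus the wild-type EC50.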

[17] = tested on: Human immunodeficiency virus 1; assay: Antiviral activity against wild type HIV1; assay type: functional, organism-based
[18] = tested on: Human immunodeficiency virus 1; assay: Antiviral activity against HIV1 mutant strain 1; assay type: functional, organism-based
How it was run: (§3)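 PhenoSense phenotypic susceptibility assay on multi-drug-resistant clinical HIV-1 protease variant strains, run in parallel with a wild-type reference. EC50 read in µM. Fold change is mutant EC50 divided by wild-type EC50.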

[19] = tested on: Human immunodeficiency virus 1; assay: Antiviral activity against HIV1 mutant strain 2; assay type: functional, organism-based
How it was run: (§4)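 PhenoSense phenotypic assay. Strain 2 protease carries L10I, G16A, K45V, F53L, I54V, K55N, D60E, L63P, A71V, I72K, V77I, V82F, I84V, L90M, I93L. EC50 in µM. Fold change is versus the wild-type EC50.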

[20] = tested on: Human immunodeficiency virus 1; assay: Antiviral activity against HIV1 mutant strain 3; assay type: functional, organism-based
[21] = tested on: Human immunodeficiency virus 1; assay: Antiviral activity against HIV1 mutant strain 4; assay type: functional, organism-based
[22] = tested on: Human immunodeficiency virus 1; assay: Antiviral activity against HIV1 mutant strain 5; assay type: functional, organism-based
[23] = tested on: Human immunodeficiency virus 1; assay: Antiviral activity against HIV1 mutant strain 6; assay type: functional, organism-based
[24] = tested on: Human immunodeficiency virus 1; assay: Antiviral activity against HIV1 mutant strain 7; assay type: functional, organism-based; how it was run: as §2
[25] = tested on: Human immunodeficiency virus 1; assay: Ratio of EC50 for HIV1 mutant strain 1 to EC50 for wild type HIV1; assay type: functional; how it was run: as §3
[26] = tested on: Human immunodeficiency virus 1; assay: Ratio of EC50 for HIV1 mutant strain 2 to EC50 for wild type HIV1; assay type: functional; how it was run: as §4
[27] = tested on: Human immunodeficiency virus 1; assay: Ratio of EC50 for HIV1 mutant strain 3 to EC50 for wild type HIV1; assay type: functional
[28] = tested on: Human immunodeficiency virus 1; assay: Ratio of EC50 for HIV1 mutant strain 4 to EC50 for wild type HIV1; assay type: functional
[29] = Metabolic stability in rat liver microsomes assessed as compound remaining at 5 uM by RP-HPLC; assay type: ADME, Microsome; settings: read-out: Stability; how it was run: as §1
[30] = Metabolic stability in rat liver microsomes assessed as compound remaining at 5 uM in presence of 0.5 uM ritonavir by RP-HPLC; assay type: ADME, Microsome; settings: with ritonavir 0.5 uM, read-out: Stability
[31] = Metabolic stability in rat liver microsomes assessed as compound remaining at 5 uM in presence of 2.5 uM ritonavir by RP-HPLC; assay type: ADME, Microsome; settings: with ritonavir 2.5 uM, read-out: Stability
[32] = Metabolic stability in dog liver microsomes assessed as compound remaining at 5 uM by RP-HPLC; assay type: ADME, Canis lupus familiaris, Microsome; settings: read-out: Stability; how it was run: as §1
[33] = Metabolic stability in dog liver microsomes assessed as compound remaining at 5 uM in presence of 0.5 uM ritonavir by RP-HPLC; assay type: ADME, Canis lupus familiaris, Microsome; settings: with ritonavir 0.5 uM, read-out: Stability
[34] = Metabolic stability in dog liver microsomes assessed as compound remaining at 5 uM in presence of 2.5 uM ritonavir by RP-HPLC; assay type: ADME, Canis lupus familiaris, Microsome; settings: with ritonavir 2.5 uM, read-out: Stability
[35] = Metabolic stability in human liver microsomes assessed as compound remaining at 5 uM by RP-HPLC; assay type: ADME, Microsome; settings: read-out: Stability; how it was run: as §1
[36] = Metabolic stability in human liver microsomes assessed as compound remaining at 5 uM in presence of 0.5 uM ritonavir by RP-HPLC; assay type: ADME, Microsome; settings: with ritonavir 0.5 uM, read-out: Stability
[37] = Metabolic stability in human liver microsomes assessed as compound remaining at 5 uM in presence of 2.5 uM ritonavir by RP-HPLC; assay type: ADME, Microsome; settings: with ritonavir 2.5 uM, read-out: Stability

Protease, sequence (Q9YQ12 whole entry): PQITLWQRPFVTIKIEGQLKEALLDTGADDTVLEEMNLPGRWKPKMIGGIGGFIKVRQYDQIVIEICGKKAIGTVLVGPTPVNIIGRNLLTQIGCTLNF

COc1cccc(C[C@H](NC(=O)c2cccc(N)c2Cl)[C@H](O)C(=O)N2CCC(C)(C)[C@H]2C(=O)NCc2c(C)cccc2C)c1
EC50 [1]: 36 nM | EC50 [2]: 87 nM | AUC [3]: 36.7 µM·h | Cmax [4]: 5000 nM | Tmax [5]: 60 min | Vd [6]: 1.9 L/kg | clearance [7]: 16.7 mL/min/kg | bioavailability [8]: 146% | concentration at 12 h [9]: 710 nM | remaining at 5 µM [10]: 83% | remaining at 5 µM [11]: > 95% | Ki (Protease): 0.75 nM | Stability (Liver [12]): 69% | Stability (Liver [13]): > 95%

CC(C)CN(C[C@@H](O)[C@H](Cc1ccccc1)NC(=O)O[C@H]1CCOC1)S(=O)(=O)c1ccc(N)cc1
EC50 [1]: 16 nM | EC50 [2]: 95 nM | Ratio EC50 [14]: 43 | Ratio EC50 [15]: 30 | Ratio EC50 [16]: 12 | Ki (Protease): 0.359 nM | EC50 [17]: 14 nM | EC50 [18]: 98 nM | EC50 [19]: 350 nM | EC50 [20]: 143 nM | EC50 [21]: 51 nM | EC50 [22]: 615 nM | EC50 [23]: 432 nM | EC50 [24]: 165 nM | Ratio EC50 [25]: 7 | Ratio EC50 [26]: 25 | Ratio EC50 [27]: 10 | Ratio EC50 [28]: 4

Cc1ccccc1CNC(=O)[C@H]1N(C(=O)[C@@H](O)[C@H](Cc2ccc3c(c2)OCO3)NC(=O)c2cccc(N)c2Cl)CSC1(C)C
EC50 [1]: 20 nM | EC50 [2]: 77 nM | remaining at 5 µM [10]: 74% | remaining at 5 µM [11]: > 95% | Ki (Protease): 0.163 nM

COC(=O)N[C@H](C(=O)N[C@@H](Cc1ccccc1)[C@@H](O)CN(Cc1ccc(-c2ccccn2)cc1)NC(=O)[C@@H](NC(=O)OC)C(C)(C)C)C(C)(C)C [ATAZANAVIR]
EC50 [1]: < 4 nM | EC50 [2]: 9 nM | AUC [3]: 15 µM·h | Cmax [4]: 4200 nM | Tmax [5]: 30 min | Vd [6]: 2 L/kg | clearance [7]: 26.7 mL/min/kg | bioavailability [8]: 102% | concentration at 12 h [9]: 50 nM | Ratio EC50 [14]: 180 | Ratio EC50 [15]: 90 | Ratio EC50 [16]: 50 | remaining at 5 µM [10]: 83% | remaining at 5 µM [11]: > 95% | Ki (Protease): 0.05 nM | Stability (Liver [12]): 83% | Stability (Liver [13]): > 95% | EC50 [17]: 1.5 nM | EC50 [18]: 92 nM | EC50 [19]: 48 nM | EC50 [20]: 23 nM | EC50 [21]: 95 nM | EC50 [22]: 266 nM | EC50 [23]: 134 nM | EC50 [24]: 74 nM | Ratio EC50 [25]: 62 | Ratio EC50 [26]: 32 | Ratio EC50 [27]: 16 | Ratio EC50 [28]: 64

COc1ccc(C[C@H](NC(=O)c2cccc(N)c2Cl)[C@H](O)C(=O)N2CSC(C)(C)[C@H]2C(=O)NCc2ccccc2C)cc1
EC50 [1]: 18 nM | EC50 [2]: 88 nM | remaining at 5 µM [10]: 60% | remaining at 5 µM [11]: > 95% | Ki (Protease): 0.311 nM

Cc1c(O)cccc1C(=O)N[C@@H](CSc1ccccc1)[C@H](O)CN1C[C@H]2CCCC[C@H]2C[C@H]1C(=O)NC(C)(C)C
EC50 [1]: 19 nM | EC50 [2]: 293 nM | Ratio EC50 [14]: 141 | Ratio EC50 [15]: >273 | Ratio EC50 [16]: 94 | Ki (Protease): 0.931 nM | EC50 [17]: 5.4 nM | EC50 [18]: 452 nM | EC50 [19]: 346 nM | EC50 [20]: 413 nM | EC50 [21]: > 1500 nM | EC50 [22]: 776 nM | EC50 [23]: > 1500 nM | EC50 [24]: 515 nM | Ratio EC50 [25]: 82 | Ratio EC50 [26]: 64 | Ratio EC50 [27]: 75 | Ratio EC50 [28]: >273

COc1ccc(C[C@H](NC(=O)c2cccc(N)c2Cl)[C@H](O)C(=O)N2CCC(C)(C)[C@H]2C(=O)NCc2c(C)cccc2C)cc1
EC50 [1]: 40 nM | EC50 [2]: 80 nM | remaining at 5 µM [10]: 63% | remaining at 5 µM [11]: > 95% | Ki (Protease): 0.804 nM

CC(C)(C)NC(=O)[C@@H]1C[C@@H]2CCCC[C@@H]2CN1C[C@@H](O)[C@H](Cc1ccccc1)NC(=O)[C@H](CC(N)=O)NC(=O)c1ccc2ccccc2n1
EC50 [1]: 7 nM | EC50 [2]: 50 nM | EC50 [17]: 1.9 nM | EC50 [18]: > 500 nM | EC50 [19]: 97 nM | EC50 [20]: > 500 nM | EC50 [21]: > 500 nM | EC50 [22]: > 500 nM | EC50 [23]: 158 nM | EC50 [24]: 141 nM

Cc1cccc(C)c1OCC(=O)N[C@@H](Cc1ccccc1)[C@@H](O)C[C@H](Cc1ccccc1)NC(=O)[C@H](C(C)C)N1CCCNC1=O [LOPINAVIR]
EC50 [1]: 8 nM | EC50 [2]: 8 nM | remaining at 5 µM [29]: 11% | remaining at 5 µM [30]: 83% | remaining at 5 µM [31]: > 95% | remaining at 5 µM [32]: 16% | remaining at 5 µM [33]: 83% | remaining at 5 µM [34]: > 95% | remaining at 5 µM [35]: 10% | remaining at 5 µM [36]: > 95% | remaining at 5 µM [37]: > 95% | EC50 [17]: 3.7 nM | EC50 [18]: 214 nM | EC50 [19]: 251 nM | EC50 [20]: 657 nM | EC50 [21]: 66 nM | EC50 [22]: 807 nM | EC50 [23]: 411 nM | EC50 [24]: 212 nM
